Experimental data: ChEMBL document CHEMBL1921722, “In vitro and in vivo evaluation of select kahalalide F analogs with antitumor and antifungal activities” (Bioorg Med Chem, 2011)
Activity calls are given as the source filed them. The rule behind the calls is not given here.

Experiments:
Escherichia coli = assay: Antimicrobial activity against Escherichia coli ATCC 35218 by CLSI method; format: functional, organism-based
SF-539 [1] = assay: Cytotoxicity against human SF539 cells assessed as cell growth at 8 nM by sulforhodamine B assay relative to control; format: functional; conditions: read-out: Activity
A549 [2] = assay: Cytotoxicity against human A549 cells assessed as cell growth at 8 uM by sulforhodamine B assay relative to control; format: functional; conditions: read-out: Activity
Method in brief: (§1)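 Run at NCI in the DTP 60-cell-line human tumor panel by standard procedure. Compounds were first screened at a single concentration, then tested at five tenfold-spaced concentrations. GI50 is the concentration reducing treated-cell growth to half that of untreated controls; TGI is the concentration completely halting growth.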

786-0 [3] = assay: Cytotoxicity against human 786-0 cells assessed as cell growth at 80 nM by sulforhodamine B assay relative to control; format: functional; conditions: read-out: Activity; method in brief: as §1
UACC-62 = assay: Cytotoxicity against human UACC62 cells assessed as cell growth at 8 uM by sulforhodamine B assay relative to control; format: functional; conditions: read-out: Activity
MCF7 = assay: Cytotoxicity against human MCF7 cells assessed as cell growth at 8 nM by sulforhodamine B assay relative to control; format: functional; conditions: read-out: Activity
Malme-3M [4] = assay: Cytotoxicity against human MALME-3M cells assessed as cell growth at 80 uM by sulforhodamine B assay relative to control; format: functional; conditions: read-out: Activity
SF-295 [5] = assay: Cytotoxicity against human SF295 cells assessed as cell growth at 80 uM by sulforhodamine B assay relative to control; format: functional; conditions: read-out: Activity
ACHN [6] = assay: Cytotoxicity against human ACHN cells assessed as cell growth at 8 uM by sulforhodamine B assay relative to control; format: functional; conditions: read-out: Activity; method in brief: as §1
Malme-3M [7] = assay: Cytotoxicity against human MALME-3M cells assessed as cell growth at 8 uM by sulforhodamine B assay relative to control; format: functional; conditions: read-out: Activity
ACHN [8] = assay: Cytotoxicity against human ACHN cells assessed as cell growth at 80 nM by sulforhodamine B assay relative to control; format: functional; conditions: read-out: Activity; method in brief: as §1
SNB-75 = assay: Cytotoxicity against human SNB75 cells assessed as cell growth at 80 nM by sulforhodamine B assay relative to control; format: functional; conditions: read-out: Activity
SN12C = assay: Cytotoxicity against human SN12C cells assessed as cell growth at 80 uM by sulforhodamine B assay relative to control; format: functional; conditions: read-out: Activity
MOLT-4 = assay: Cytotoxicity against human MOLT4 cells assessed as cell growth at 800 nM by sulforhodamine B assay relative to control; format: functional; conditions: read-out: Activity
M14 = assay: Cytotoxicity against human M14 cells assessed as cell growth at 8 nM by sulforhodamine B assay relative to control; format: functional; conditions: read-out: Activity
DU-145 = assay: Cytotoxicity against human DU145 cells assessed as cell growth at 80 nM by sulforhodamine B assay relative to control; format: functional; conditions: read-out: Activity
RPMI-8226 [9] = assay: Cytotoxicity against human RPMI8226 cells assessed as cell growth at 8 nM by sulforhodamine B assay relative to control; format: functional; conditions: read-out: Activity
SNB-19 = assay: Cytotoxicity against human SNB19 cells assessed as cell growth at 8 uM by sulforhodamine B assay relative to control; format: functional; conditions: read-out: Activity
HL-60(TB) = assay: Cytotoxicity against human HL-60(TB) cells assessed as cell growth at 80 nM by sulforhodamine B assay relative to control; format: functional; conditions: read-out: Activity
K562 [10] = assay: Cytotoxicity against human K562 cells assessed as cell growth at 8 nM by sulforhodamine B assay relative to control; format: functional; conditions: read-out: Activity
RPMI-8226 [11] = assay: Cytotoxicity against human RPMI8226 cells assessed as cell growth at 80 nM by sulforhodamine B assay relative to control; format: functional; conditions: read-out: Activity
MDA-MB-435 [12] = assay: Cytotoxicity against human MDA-MB-435 cells assessed as cell growth at 8 uM by sulforhodamine B assay relative to control; format: functional; conditions: read-out: Activity
PC-3 = assay: Cytotoxicity against human PC3 cells assessed as cell growth at 8 uM by sulforhodamine B assay relative to control; format: functional; conditions: read-out: Activity
K562 [13] = assay: Cytotoxicity against human K562 cells assessed as cell growth at 800 nM by sulforhodamine B assay relative to control; format: functional; conditions: read-out: Activity
NCI-H460 = assay: Cytotoxicity against human NCI-H460 cells assessed as cell growth at 800 nM by sulforhodamine B assay relative to control; format: functional; conditions: read-out: Activity
K562 [14] = assay: Cytotoxicity against human K562 cells assessed as cell growth at 80 nM by sulforhodamine B assay relative to control; format: functional; conditions: read-out: Activity
OVCAR-8 = assay: Cytotoxicity against human OVCAR8 cells by sulforhodamine B assay; format: functional
Method in brief: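 NCI Developmental Therapeutics Program 60-cell-line human tumor panel, standard procedure. Single-concentration prescreen first; active compounds then tested at five concentrations. GI50 is the concentration reducing growth of treated cells to half that of untreated controls.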

SF-539 [15] = assay: Cytotoxicity against human SF539 cells assessed as cell growth at 800 nM by sulforhodamine B assay relative to control; format: functional; conditions: read-out: Activity
SF-295 [16] = assay: Cytotoxicity against human SF295 cells assessed as cell growth at 80 nM by sulforhodamine B assay relative to control; format: functional; conditions: read-out: Activity
SF-295 [17] = assay: Cytotoxicity against human SF295 cells assessed as cell growth at 8 uM by sulforhodamine B assay relative to control; format: functional; conditions: read-out: Activity
Hs-578T [18] = assay: Cytotoxicity against human Hs578T cells by sulforhodamine B assay; format: functional
Method in brief: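 NCI Developmental Therapeutics Program 60-cell-line human tumor panel screen, run at NCI. A single-concentration pre-screen was followed by a five-concentration dose-response in 10-fold steps. GI50 is the concentration that reduces growth of treated cells to half that of untreated control cells. TGI is the concentration that completely halts growth.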

SK-MEL-28 = assay: Cytotoxicity against human SK-MEL-28 cells assessed as cell growth at 8 nM by sulforhodamine B assay relative to control; format: functional; conditions: read-out: Activity
786-0 [19] = assay: Cytotoxicity against human 786-0 cells assessed as cell growth at 8 nM by sulforhodamine B assay relative to control; format: functional; conditions: read-out: Activity; method in brief: as §1
A549 [20] = assay: Cytotoxicity against human A549 cells assessed as cell growth at 80 nM by sulforhodamine B assay relative to control; format: functional; conditions: read-out: Activity; method in brief: as §1
MDA-MB-435 [21] = assay: Cytotoxicity against human MDA-MB-435 cells assessed as cell growth at 80 nM by sulforhodamine B assay relative to control; format: functional; conditions: read-out: Activity
786-0 [22] = assay: Cytotoxicity against human 786-0 cells assessed as cell growth at 80 uM by sulforhodamine B assay relative to control; format: functional; conditions: read-out: Activity; method in brief: as §1
SF-295 [23] = assay: Cytotoxicity against human SF295 cells assessed as cell growth at 8 nM by sulforhodamine B assay relative to control; format: functional; conditions: read-out: Activity
SF-539 [24] = assay: Cytotoxicity against human SF539 cells assessed as cell growth at 80 nM by sulforhodamine B assay relative to control; format: functional; conditions: read-out: Activity
Mus musculus = assay: Acute toxicity in athymic nude mouse assessed as mortality at 25 mg/kg, […]; format: organism-based; parameters: dose 25 mg/kg, route intraperitoneal; conditions: in vivo, ip, 576 h
SF-268 = assay: Cytotoxicity against human SF268 cells assessed as cell growth at 800 nM by sulforhodamine B assay relative to control; format: functional; conditions: read-out: Activity
Hs-578T [25] = assay: Cytotoxicity against human Hs578T cells assessed as cell growth at 80 uM by sulforhodamine B assay relative to control; format: functional; conditions: read-out: Activity
HCC 2998 = assay: Cytotoxicity against human HCC2998 cells assessed as cell growth at 80 nM by sulforhodamine B assay relative to control; format: functional; conditions: read-out: Activity

C/C=C1\NC(=O)[C@H](Cc2ccccc2)NC(=O)[C@@H](C(C)C)NC(=O)[C@@H]([C@@H](C)CC)NC(=O)[C@H](NC(=O)[C@H](NC(=O)[C@H](CCCNCc2ccc(F)c(C)c2)NC(=O)[C@H]2CCCN2C(=O)[C@H](NC(=O)[C@@H](NC(=O)[C@@H](NC(=O)[C@H](NC(=O)CCCC(C)C)C(C)C)[C@@H](C)O)C(C)C)C(C)C)[C@@H](C)CC)[C@@H](C)OC(=O)[C@H](C(C)C)NC1=O
Activity (Escherichia coli): inactive | growth at 0.008 µM (SF-539 [1]): 105% | growth at 8 µM (A549 [2]): -64% | growth at 0.08 µM (786-0 [3]): 97% | growth at 8 µM (UACC-62): -98% | growth at 0.008 µM (MCF7): 95% | growth at 80 µM (Malme-3M [4]): 12% | growth at 80 µM (SF-295 [5]): -35% | growth at 8 µM (ACHN [6]): -97% | growth at 8 µM (Malme-3M [7]): -77% | growth at 0.08 µM (ACHN [8]): 100% | growth at 0.08 µM (SNB-75): 115% | growth at 80 µM (SN12C): -96% | growth at 0.8 µM (MOLT-4): 96% | growth at 0.008 µM (M14): 105% | growth at 0.08 µM (DU-145): 87% | growth at 0.008 µM (RPMI-8226 [9]): 128% | growth at 8 µM (SNB-19): -84% | growth at 0.08 µM (HL-60(TB)): 97% | growth at 0.008 µM (K562 [10]): 101% | growth at 0.08 µM (RPMI-8226 [11]): 129% | growth at 8 µM (MDA-MB-435 [12]): -95% | growth at 8 µM (PC-3): -95% | growth at 0.8 µM (K562 [13]): 107% | growth at 0.8 µM (NCI-H460): 104% | growth at 0.08 µM (K562 [14]): 106% | GI50 (OVCAR-8): 1860 nM | LC50 (OVCAR-8): 75900 nM | growth at 0.8 µM (SF-539 [15]): 93% | growth at 0.08 µM (SF-295 [16]): 85% | growth at 8 µM (SF-295 [17]): -89% | LC50 (Hs-578T [18]): > 75900 nM | GI50 (Hs-578T [18]; read-out: GI50): 217 nM | TGI (Hs-578T [18]; read-out: TGI): 665 nM | GI50 (Hs-578T [18]; read-out: pGI50 (converted)): 219 nM | TGI (Hs-578T [18]; read-out: pTGI (converted)): 661 nM | growth at 0.008 µM (SK-MEL-28): 97% | growth at 0.008 µM (786-0 [19]): 103% | growth at 0.08 µM (A549 [20]): 98% | growth at 0.08 µM (MDA-MB-435 [21]): 103% | growth at 80 µM (786-0 [22]): -98% | growth at 0.008 µM (SF-295 [23]): 99% | growth at 0.08 µM (SF-539 [24]): 104% | Activity (Mus musculus): Toxic | growth at 0.8 µM (SF-268): 63% | growth at 80 µM (Hs-578T [25]): -30% | growth at 0.08 µM (HCC 2998): 105%
